# Results: ChEMBL document CHEMBL5653631, “A Potent and Selective ULK1 Inhibitor Suppresses Autophagy and Sensitizes Cancer Cells to Nutrient Stress” (iScience, 2018)
# Active and inactive are the calls of the source. The calls are words filed in the database; no cut-off is given here.
# Columns and labels:
# [1] = biological target: Serine/threonine-protein kinase 35 (Homo sapiens) (UniProt Q8TDR2); test: Inhibition of human recombinant CLIK1 at 40 nM related to control ULK1
# [2] = biological target: T1, Rhodopsin kinase GRK1 (Homo sapiens) (UniProt Q15835); test: Inhibition of human recombinant RHOK at 40 nM related to control ULK1
# T1 sequence (whole entry): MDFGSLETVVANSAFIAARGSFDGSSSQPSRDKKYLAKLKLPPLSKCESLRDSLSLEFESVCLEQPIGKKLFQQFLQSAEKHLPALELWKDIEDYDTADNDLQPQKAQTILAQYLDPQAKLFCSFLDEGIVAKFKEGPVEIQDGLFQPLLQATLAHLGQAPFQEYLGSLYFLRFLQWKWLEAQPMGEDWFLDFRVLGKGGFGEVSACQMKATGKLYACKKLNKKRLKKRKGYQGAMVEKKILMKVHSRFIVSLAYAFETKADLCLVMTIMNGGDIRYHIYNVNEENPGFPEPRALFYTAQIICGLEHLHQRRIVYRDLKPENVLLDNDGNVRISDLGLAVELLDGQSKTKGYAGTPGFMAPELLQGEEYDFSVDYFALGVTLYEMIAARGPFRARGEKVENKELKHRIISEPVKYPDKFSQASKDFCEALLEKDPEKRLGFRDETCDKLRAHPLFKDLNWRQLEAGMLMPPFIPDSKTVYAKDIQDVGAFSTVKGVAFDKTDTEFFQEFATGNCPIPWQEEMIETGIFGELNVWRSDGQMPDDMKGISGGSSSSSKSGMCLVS
# [3] = biological target: Homeodomain-interacting protein kinase 3 (Homo sapiens) (UniProt Q9H422); test: Inhibition of human recombinant HIPK3 at 40 nM related to control ULK1
# Chain of Homeodomain-interacting protein kinase 3 (Homo sapiens) (Q9H422 whole entry, looked up): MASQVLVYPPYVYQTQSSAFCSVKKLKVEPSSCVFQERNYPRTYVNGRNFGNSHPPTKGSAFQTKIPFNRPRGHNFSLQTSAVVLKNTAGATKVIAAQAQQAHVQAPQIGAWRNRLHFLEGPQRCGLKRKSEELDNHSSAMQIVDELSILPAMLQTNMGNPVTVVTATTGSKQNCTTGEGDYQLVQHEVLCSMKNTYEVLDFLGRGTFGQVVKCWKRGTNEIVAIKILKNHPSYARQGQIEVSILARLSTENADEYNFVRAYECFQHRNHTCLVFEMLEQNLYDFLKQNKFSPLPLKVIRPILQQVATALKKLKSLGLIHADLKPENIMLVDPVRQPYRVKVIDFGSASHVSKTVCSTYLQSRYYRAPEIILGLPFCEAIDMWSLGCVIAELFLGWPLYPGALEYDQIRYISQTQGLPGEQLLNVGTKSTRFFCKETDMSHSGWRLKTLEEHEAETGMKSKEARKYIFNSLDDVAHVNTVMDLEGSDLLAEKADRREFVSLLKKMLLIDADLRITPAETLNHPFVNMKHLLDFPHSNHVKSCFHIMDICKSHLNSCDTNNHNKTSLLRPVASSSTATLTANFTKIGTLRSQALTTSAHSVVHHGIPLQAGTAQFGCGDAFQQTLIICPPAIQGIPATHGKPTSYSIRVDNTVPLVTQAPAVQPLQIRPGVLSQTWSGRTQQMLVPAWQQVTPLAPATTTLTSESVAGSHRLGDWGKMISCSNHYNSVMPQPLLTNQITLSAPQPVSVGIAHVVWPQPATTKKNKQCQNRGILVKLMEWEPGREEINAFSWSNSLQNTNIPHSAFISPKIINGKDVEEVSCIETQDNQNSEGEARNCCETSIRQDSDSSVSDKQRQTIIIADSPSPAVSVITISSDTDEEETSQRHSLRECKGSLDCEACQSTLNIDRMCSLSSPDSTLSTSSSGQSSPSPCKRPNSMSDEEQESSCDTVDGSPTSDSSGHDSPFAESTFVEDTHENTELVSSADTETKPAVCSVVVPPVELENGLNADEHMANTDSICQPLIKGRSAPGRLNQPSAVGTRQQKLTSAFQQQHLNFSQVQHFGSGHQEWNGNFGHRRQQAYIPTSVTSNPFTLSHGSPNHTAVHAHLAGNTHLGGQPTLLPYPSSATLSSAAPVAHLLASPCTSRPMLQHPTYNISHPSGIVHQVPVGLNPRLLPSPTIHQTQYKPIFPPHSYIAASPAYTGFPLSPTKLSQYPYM
# [4] = tested on: U2OS; test: Inhibition of autophagy in human U2OS cells assessed as reduction in phagophore formation at 5 uM incubated for 2.5 hrs by Fluorescent microscopy based analysis; type: functional, cell-based
# Method in brief: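 U2OS cells treated 2.5 hr with vehicle or 100 nM AZD8055, with or without 5 μM inhibitor; fixed and immunostained for endogenous ATG12; ATG12-positive puncta (phagophores) assessed by fluorescence microscopy.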
# [5] = biological target: STE20-like serine/threonine-protein kinase (Homo sapiens) (UniProt Q9H2G2); test: Inhibition of human recombinant SLK at 15 nM in presence of ATP by radiometric assay relative to control
# Chain of STE20-like serine/threonine-protein kinase (Homo sapiens) (Q9H2G2 whole entry, looked up): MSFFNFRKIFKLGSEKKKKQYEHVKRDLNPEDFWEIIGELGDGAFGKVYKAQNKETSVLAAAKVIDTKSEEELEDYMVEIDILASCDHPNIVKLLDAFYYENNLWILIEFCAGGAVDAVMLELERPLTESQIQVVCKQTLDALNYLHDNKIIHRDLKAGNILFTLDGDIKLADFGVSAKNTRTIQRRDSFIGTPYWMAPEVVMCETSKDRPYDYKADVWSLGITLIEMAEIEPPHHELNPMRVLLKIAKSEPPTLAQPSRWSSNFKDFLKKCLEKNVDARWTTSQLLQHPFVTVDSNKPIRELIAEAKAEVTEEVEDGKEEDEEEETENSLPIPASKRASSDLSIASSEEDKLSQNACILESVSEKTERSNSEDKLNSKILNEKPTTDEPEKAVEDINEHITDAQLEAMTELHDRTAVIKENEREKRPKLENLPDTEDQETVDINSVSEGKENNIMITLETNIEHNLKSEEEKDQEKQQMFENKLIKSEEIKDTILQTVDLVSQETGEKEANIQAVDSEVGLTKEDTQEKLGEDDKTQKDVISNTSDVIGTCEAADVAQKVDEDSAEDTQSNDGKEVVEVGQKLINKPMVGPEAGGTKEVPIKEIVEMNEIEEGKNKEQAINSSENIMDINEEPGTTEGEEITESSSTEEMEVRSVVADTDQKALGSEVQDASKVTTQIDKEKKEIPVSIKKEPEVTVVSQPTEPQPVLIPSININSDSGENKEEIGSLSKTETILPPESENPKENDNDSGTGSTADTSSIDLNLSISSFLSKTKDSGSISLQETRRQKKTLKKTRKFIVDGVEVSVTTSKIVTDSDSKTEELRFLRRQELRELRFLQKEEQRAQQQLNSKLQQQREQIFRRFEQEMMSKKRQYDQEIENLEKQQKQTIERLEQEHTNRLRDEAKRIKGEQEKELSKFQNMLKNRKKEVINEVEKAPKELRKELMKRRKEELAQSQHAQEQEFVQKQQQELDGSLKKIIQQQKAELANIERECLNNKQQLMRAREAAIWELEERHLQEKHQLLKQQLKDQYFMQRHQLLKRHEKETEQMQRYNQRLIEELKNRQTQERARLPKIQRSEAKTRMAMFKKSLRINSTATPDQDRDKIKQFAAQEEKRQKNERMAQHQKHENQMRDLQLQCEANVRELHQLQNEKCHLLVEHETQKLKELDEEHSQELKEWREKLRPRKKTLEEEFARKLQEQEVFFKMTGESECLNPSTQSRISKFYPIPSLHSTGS
# [6] = biological target: Serine/threonine-protein kinase Nek7 (Homo sapiens) (UniProt Q8TDX7); test: Inhibition of human recombinant NEK7 at 15 nM related to control ULK1
# Chain of Serine/threonine-protein kinase Nek7 (Homo sapiens) (Q8TDX7 whole entry, looked up): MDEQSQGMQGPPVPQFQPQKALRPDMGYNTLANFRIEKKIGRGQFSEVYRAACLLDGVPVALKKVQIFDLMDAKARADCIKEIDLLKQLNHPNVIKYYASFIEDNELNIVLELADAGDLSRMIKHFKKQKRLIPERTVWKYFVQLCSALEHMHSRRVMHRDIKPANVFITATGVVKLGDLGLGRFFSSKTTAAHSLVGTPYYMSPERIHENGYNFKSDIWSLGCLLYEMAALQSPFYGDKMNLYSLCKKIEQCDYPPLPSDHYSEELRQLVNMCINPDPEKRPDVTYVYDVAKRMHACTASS
# [7] = biological target: Serine/threonine-protein kinase PRP4 homolog (Homo sapiens) (UniProt Q13523); test: Inhibition of human recombinant PRP4 at 15 nM in presence of ATP by radiometric assay relative to control
# [8] = biological target: Homeodomain-interacting protein kinase 2 (Homo sapiens) (UniProt Q9H2X6); test: Inhibition of human recombinant HIPK2 at 15 nM in presence of ATP by radiometric assay relative to control
# Chain of Homeodomain-interacting protein kinase 2 (Homo sapiens) (Q9H2X6 whole entry, looked up): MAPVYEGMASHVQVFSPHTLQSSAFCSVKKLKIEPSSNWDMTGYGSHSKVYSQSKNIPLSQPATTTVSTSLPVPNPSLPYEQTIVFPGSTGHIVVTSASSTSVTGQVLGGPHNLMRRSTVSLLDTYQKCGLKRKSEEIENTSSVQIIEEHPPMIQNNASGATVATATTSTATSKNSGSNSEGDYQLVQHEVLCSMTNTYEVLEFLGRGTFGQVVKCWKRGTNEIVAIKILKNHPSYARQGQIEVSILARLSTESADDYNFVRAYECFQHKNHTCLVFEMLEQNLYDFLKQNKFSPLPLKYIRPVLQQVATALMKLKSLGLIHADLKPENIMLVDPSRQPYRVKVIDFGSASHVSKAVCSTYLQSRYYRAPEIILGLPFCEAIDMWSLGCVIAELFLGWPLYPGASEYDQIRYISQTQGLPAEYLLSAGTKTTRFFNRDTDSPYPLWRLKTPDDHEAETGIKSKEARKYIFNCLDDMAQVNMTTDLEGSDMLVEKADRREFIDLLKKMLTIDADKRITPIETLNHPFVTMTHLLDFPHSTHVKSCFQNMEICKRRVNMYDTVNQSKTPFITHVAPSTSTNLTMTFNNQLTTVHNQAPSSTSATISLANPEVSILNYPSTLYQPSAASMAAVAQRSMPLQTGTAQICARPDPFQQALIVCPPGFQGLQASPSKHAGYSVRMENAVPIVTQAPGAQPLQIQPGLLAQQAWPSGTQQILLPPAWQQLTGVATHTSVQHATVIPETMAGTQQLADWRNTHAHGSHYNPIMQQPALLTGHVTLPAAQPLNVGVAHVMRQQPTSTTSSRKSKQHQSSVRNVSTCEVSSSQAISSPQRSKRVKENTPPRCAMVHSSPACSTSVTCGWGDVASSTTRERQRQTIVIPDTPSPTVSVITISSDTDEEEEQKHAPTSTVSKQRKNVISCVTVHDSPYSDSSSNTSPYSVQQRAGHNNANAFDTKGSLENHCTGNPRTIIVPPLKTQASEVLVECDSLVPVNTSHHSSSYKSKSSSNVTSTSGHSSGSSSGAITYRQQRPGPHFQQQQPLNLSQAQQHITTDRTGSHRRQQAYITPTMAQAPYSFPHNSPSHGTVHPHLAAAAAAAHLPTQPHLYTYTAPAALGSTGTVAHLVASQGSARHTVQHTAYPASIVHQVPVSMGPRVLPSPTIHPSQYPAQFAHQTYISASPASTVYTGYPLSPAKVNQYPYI
# [9] = biological target: T2, Serine/threonine-protein kinase Sgk1 (Homo sapiens) (UniProt O00141); test: Inhibition of human recombinant SGK1 at 15 nM in presence of ATP by radiometric assay relative to control
# T2 sequence (whole entry): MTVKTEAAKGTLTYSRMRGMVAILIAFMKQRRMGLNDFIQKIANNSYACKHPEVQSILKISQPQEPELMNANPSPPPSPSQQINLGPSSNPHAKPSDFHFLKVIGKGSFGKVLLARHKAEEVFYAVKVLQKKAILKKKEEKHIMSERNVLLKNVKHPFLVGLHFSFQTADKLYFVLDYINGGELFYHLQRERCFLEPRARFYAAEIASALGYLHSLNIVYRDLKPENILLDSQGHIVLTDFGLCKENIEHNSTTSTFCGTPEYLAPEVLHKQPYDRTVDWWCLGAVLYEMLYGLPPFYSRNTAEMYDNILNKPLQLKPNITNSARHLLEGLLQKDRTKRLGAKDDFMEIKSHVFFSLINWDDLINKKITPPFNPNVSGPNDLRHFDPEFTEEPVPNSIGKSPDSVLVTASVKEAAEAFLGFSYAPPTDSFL
# [10] = biological target: T3, Serine/threonine-protein kinase Nek2 (Homo sapiens) (UniProt P51955); test: Inhibition of human recombinant NEK2 at 500 nM related to control ULK1
# T3 sequence (whole entry): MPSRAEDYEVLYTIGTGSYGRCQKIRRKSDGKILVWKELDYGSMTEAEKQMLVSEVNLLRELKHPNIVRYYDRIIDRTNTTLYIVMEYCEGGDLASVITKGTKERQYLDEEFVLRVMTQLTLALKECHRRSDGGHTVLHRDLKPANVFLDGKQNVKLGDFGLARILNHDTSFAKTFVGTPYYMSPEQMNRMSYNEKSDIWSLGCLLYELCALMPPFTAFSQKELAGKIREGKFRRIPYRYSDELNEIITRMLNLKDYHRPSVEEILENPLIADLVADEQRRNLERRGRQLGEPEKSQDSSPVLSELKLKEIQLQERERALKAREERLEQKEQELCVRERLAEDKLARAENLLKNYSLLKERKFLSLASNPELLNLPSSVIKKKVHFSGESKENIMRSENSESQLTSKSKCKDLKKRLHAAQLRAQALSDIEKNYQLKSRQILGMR
# [11] = biological target: T4, Serine/threonine-protein kinase BRSK2 (Homo sapiens) (UniProt Q8IWQ3); test: Inhibition of human recombinant BRSK2 at 500 nM related to control ULK1
# T4 sequence (whole entry): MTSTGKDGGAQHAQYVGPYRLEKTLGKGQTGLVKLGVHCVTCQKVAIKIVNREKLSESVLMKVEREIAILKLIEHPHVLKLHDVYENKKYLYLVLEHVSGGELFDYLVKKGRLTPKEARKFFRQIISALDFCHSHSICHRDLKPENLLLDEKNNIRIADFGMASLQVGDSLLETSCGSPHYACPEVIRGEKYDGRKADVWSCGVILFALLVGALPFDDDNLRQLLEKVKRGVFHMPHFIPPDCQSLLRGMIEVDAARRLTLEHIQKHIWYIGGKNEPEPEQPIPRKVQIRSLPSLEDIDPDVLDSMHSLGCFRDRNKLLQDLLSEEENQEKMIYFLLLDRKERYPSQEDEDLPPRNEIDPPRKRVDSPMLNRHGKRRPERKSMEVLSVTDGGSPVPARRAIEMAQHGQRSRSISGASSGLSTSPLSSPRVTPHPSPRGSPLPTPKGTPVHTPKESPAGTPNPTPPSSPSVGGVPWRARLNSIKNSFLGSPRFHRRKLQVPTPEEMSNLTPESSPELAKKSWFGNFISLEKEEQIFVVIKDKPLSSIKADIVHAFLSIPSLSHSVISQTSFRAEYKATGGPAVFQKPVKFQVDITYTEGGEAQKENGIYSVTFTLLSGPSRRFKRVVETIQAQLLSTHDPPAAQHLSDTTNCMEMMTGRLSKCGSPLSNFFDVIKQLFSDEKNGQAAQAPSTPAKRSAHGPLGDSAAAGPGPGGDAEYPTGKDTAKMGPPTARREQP
# Chain of Serine/threonine-protein kinase 35 (Homo sapiens) (Q8TDR2 whole entry): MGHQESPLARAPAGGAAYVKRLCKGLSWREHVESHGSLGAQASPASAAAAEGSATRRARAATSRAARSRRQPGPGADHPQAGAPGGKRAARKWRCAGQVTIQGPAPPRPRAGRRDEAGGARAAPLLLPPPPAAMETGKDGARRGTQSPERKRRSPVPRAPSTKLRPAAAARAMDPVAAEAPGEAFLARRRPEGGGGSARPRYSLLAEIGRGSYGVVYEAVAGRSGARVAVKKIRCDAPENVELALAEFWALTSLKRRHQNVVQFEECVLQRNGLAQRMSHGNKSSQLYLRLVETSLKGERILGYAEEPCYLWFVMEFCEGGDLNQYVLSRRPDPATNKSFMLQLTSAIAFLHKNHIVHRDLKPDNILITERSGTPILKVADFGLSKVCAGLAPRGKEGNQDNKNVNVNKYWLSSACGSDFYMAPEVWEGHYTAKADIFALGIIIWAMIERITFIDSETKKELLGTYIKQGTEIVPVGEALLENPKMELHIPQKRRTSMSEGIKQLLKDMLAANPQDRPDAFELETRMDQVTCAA
structure (smiles),measurement,setting,value
O=C(N[C@@H](C1CC1)C(F)(F)F)c1cc(-c2cnn3cc(-c4ccc(F)cc4)cnc23)cs1,fold change (FC),[1],0.01
same,fold change (FC),[2],0.01
same,fold change (FC),[3],0.07
same,inhibition,[4],Active
CC(C)[C@H](NC(=O)c1cc(-c2cnn3cc(-c4ccc(OCCN5CCCCC5)cc4)cnc23)cs1)C(F)(F)F,inhibition,[5],22%
same,fold change (FC),[6],0
same,inhibition,[7],6%
same,inhibition,[8],3%
same,inhibition,[9],4%
CNC(=O)c1ccccc1Oc1nc(Nc2cc(OC)c(OC)c(OC)c2)ncc1Br,fold change (FC),[10],0
same,fold change (FC),[11],0.04
